The record followed here is ChEMBL document CHEMBL1153456, “Synthesis and opioid receptor activity of indolopropellanes” (Bioorg Med Chem Lett, 2009).

One may read the Ki as the equilibrium dissociation constant of an inhibitor or competing ligand from its target. In general, EC50 refers to the concentration that produces a half-maximal response. The Emax is the maximal effect, on the per cent scale that the assay sets.

Some results are limits rather than exact numbers.

The target in experiment [1] is T1, Kappa-type opioid receptor (Homo sapiens, UniProt P41145). The experiment in a line: Displacement of [3H]U50488 from human kappa opioid receptor expressed in CHO cells. It counts as cell-based. In short, it runs like this: (§1)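 Binding was run on CHO membranes at 0.5 mg protein per sample, incubated at 25 °C in 50 mM Tris–HCl pH 7.5 with the receptor-specific radioligand and 12 compound concentrations. Naloxone defined nonspecific binding. Values are means ± SEM from three experiments, each run in triplicate.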
T1 sequence (P41145 whole entry): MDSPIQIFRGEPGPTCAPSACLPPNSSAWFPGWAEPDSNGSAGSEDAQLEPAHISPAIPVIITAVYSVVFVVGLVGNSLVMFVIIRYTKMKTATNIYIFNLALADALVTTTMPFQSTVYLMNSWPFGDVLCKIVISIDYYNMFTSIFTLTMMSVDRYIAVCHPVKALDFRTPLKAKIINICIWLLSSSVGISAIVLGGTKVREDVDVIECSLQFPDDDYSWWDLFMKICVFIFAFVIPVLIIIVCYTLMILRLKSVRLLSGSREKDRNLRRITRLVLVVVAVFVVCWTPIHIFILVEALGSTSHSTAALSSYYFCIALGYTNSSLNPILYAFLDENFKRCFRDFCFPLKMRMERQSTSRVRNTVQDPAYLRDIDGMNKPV

For experiment [2], the target named is T2, Mu-type opioid receptor (Homo sapiens, UniProt P35372). The experiment in a line: Displacement of [3H]DAMGO from human mu opioid receptor expressed in CHO cells. It counts as cell-based. The method, boiled down: as §1
T2 sequence (P35372 whole entry): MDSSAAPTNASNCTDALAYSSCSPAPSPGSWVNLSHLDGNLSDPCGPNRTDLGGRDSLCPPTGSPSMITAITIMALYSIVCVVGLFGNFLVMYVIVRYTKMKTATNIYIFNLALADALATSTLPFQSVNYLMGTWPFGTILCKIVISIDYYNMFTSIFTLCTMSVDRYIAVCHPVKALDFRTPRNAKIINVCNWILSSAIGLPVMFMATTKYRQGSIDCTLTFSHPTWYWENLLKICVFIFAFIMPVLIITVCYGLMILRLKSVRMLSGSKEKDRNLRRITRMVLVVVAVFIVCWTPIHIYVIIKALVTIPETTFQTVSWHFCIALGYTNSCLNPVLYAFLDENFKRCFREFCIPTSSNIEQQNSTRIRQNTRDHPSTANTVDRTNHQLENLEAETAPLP
(Displacement assays read how much labelled ligand stays bound in the presence of the test substance.)

The target of experiment [3] is T3, Delta-type opioid receptor (Homo sapiens, UniProt P41143). In words: Displacement of [3H]naltrindole from human delta opioid receptor expressed in CHO cells. In kind it is cell-based. In short, it runs like this:
as §1

Experiment [4] deals with T1, Kappa-type opioid receptor. The experiment in a line: Agonist activity at human kappa opioid receptor expressed in CHO cells assessed as stimulation of [35S]GTPgammaS binding by scintillation counting. In kind it is functional, cell-based. The method, boiled down:
(§2)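 CHO cell membranes expressing the opioid receptor were incubated with varying concentrations of compound in the presence of 0.8 nM [35S]GTPγS. EC50 and Emax were derived from the concentration–response data. Values are means from three experiments, each run in triplicate.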

For experiment [5], the target named is T3, Delta-type opioid receptor. The experiment in a line: Agonist activity at human delta opioid receptor expressed in CHO cells assessed as stimulation of [35S]GTPgammaS binding by scintillation counting. In kind it is functional, cell-based. In short, it runs like this:
as §2
A general note: GTPγS is a poorly hydrolysed GTP analogue; its binding reports G protein activation.

The target in experiment [6] is T2, Mu-type opioid receptor. The experiment in a line: Agonist activity at human mu opioid receptor expressed in CHO cells assessed as stimulation of [35S]GTPgammaS binding by scintillation counting. It counts as functional, cell-based. In short, it runs like this:
as §2

Experiment [7] addresses Delta-type opioid receptor (Rattus norvegicus, UniProt P33533). In words: Displacement of [3H]p-Cl-DPDPE from rat delta opioid receptor expressed in rat C6 cells.

T3 sequence (P41143 whole entry): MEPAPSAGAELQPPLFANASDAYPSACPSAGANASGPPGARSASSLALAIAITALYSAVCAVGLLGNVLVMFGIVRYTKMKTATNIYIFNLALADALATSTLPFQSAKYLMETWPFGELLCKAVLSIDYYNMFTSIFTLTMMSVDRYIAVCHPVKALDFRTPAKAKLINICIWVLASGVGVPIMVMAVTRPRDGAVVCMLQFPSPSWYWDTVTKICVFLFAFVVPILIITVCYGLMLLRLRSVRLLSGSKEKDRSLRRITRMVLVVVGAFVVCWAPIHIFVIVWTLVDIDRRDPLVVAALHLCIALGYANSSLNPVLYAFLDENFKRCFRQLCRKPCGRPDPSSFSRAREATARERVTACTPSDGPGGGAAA
Chain of Delta-type opioid receptor (Rattus norvegicus, UniProt P33533) (P33533 whole entry): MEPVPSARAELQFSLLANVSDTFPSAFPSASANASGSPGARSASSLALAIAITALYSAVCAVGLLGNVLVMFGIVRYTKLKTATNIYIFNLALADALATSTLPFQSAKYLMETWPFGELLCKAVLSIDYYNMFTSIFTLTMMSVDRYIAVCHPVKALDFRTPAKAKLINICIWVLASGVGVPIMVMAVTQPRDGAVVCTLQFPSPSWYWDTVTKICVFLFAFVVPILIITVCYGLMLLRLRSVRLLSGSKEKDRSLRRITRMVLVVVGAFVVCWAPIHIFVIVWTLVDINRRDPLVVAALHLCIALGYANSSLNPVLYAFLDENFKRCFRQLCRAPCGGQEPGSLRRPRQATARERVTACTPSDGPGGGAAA

On to `Cn1c2c(c3ccccc31)C[C@@]13Cc4ccc(O)cc4[C@@]1(CCN(CC1CC1)C3)C2`, for which the inhibition constant Ki in experiment [1] turned out to be 1520 nM; in experiment [2] it was 469 nM; in experiment [3] it was 1790 nM.
Consider `CN1CC[C@]23Cc4c(c5ccccc5n4C)C[C@]2(Cc2ccc(O)cc23)C1`, for which the figures for the EC50 in experiment [4], in experiment [5] and in experiment [6] were 62.1 nM, 65 nM and 174 nM, respectively. Moreover, the values for the Emax in experiment [4], in experiment [5] and in experiment [6] were 76.2%, 77.3% and 95.7%, respectively. Besides, the Ki in experiment [1] was determined as 1120 nM; in experiment [2] it was 40.2 nM; in experiment [3], 268 nM.
`CN1CC[C@]23Cc4[nH]c5ccccc5c4C[C@]2(Cc2ccc(O)cc23)C1`: the inhibition constant Ki in experiment [1] amounted to 1190 nM; in experiment [2], 104 nM; in experiment [3] it was 1120 nM.
As for `COc1ccc2c(c1)[C@]13CCN(CC4CC4)C[C@@]1(C2)Cc1c([nH]c2ccccc12)C3`, the Ki in experiment [1] stood at 2550 nM; in experiment [2] it was 1420 nM; in experiment [3], 6650 nM.
Regarding `COc1ccc2c(c1)[C@]13CCN(C)C[C@@]1(C2)Cc1c([nH]c2ccccc12)C3`, the Ki in experiment [1] stood at 5120 nM; in experiment [2], 1820 nM; in experiment [3], 765 nM.
Regarding `Oc1ccc2c(c1)[C@]13CCN(CC4CC4)C[C@@]1(C2)Cc1c([nH]c2ccccc12)C3`, the EC50 in experiment [4] was 67.1 nM; in experiment [5], 10 nM; in experiment [6] it was 33 nM. The results for the maximal response (Emax) in experiment [4], in experiment [5] and in experiment [6] were 79.9%, 91.4% and 88.6%, respectively. The Ki in experiment [1] is 704 nM; in experiment [2], 523 nM; in experiment [3], 2550 nM.
As to `COc1ccc2c(c1O)[C@]13CCN(C)[C@H](C2)[C@]1(O)Cc1c([nH]c2ccccc12)C3`, the Ki in experiment [1] is 3160 nM; in experiment [2] it was 1850 nM; in experiment [3], 21.8 nM.
`Oc1ccc2c3c1O[C@H]1c4[nH]c5ccccc5c4C[C@@]4(O)[C@@H](C2)N(CC2CC2)CC[C@]314` [NALTRINDOLE] yielded a Ki in experiment [7] of 0.2 nM.
Consider `COc1c(O)ccc2c1[C@]13CCN(C)[C@H](C2)[C@]1(O)Cc1c([nH]c2ccccc12)C3`, for which the Ki in experiment [2] was determined as 474 nM; in experiment [3] it was 4.5 nM.
`COc1ccc2c(c1)[C@]13CCN(C)C[C@@]1(C2)Cc1c(n(C)c2ccccc12)C3`: the Ki in experiment [1] is 3810 nM; in experiment [2] it was 713 nM; in experiment [3] it was greater than 10000 nM.
